Activity calls are given as the source filed them. The rule behind the calls is not given here.

The term inhibition denotes the change of the read-out against control, counted positive when it falls.

Data set [1] can be described thus: Cytotoxicity against human SH-SY5Y cells assessed as reduction in cell viability incubated for 24 hrs by propidium iodide staining based fluorescence analysis. To be noted: read-out: LD50. Format: toxicity.
The target in data set [2] is Cholinesterase (Homo sapiens) (UniProt P06276). Briefly: Inhibition of human recombinant BChE at 100 uM using butyrylthiocholine iodide as substrate preincubated for 20 mins followed by substrate addition and measured every 240 sec by Ellman's method relative to control.
Data set [3] deals with Mus musculus. Briefly: Cognitive enhancement effect […] of SAMP8 mouse assessed as increase in novelty discrimination index at 2 mg/kg, po administered 4 weeks by Novel object recognition test. Format: functional, organism-based. Put shortly: (§1)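 SAMP8 mice were dosed orally once daily for 4 weeks at 2 mg kg⁻¹ day⁻¹; controls received vehicle. In the novel object recognition test, a familiarization phase preceded testing for short-term and long-term working memory. The discrimination index scores the ability to distinguish a known from a new object. Values are mean ± SEM.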

Data set [4] concerns Mus musculus. Briefly: Antineuroinflammatory activity in SAMP8 mouse assessed as decrease in IL-1beta gene expression hippocampus tissue at 2 mg/kg, po measured after 4 weeks by RT-PCR analysis. Format: functional, organism-based. Summed up:
(§2)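 Hippocampal gene expression was measured by real-time PCR in SAMP8 mice after daily oral treatment for 4 weeks (2 mg kg⁻¹ day⁻¹), compared with vehicle-treated SAMP8 controls. Values are mean ± SEM.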

For data set [5], the system named is Mus musculus. Briefly: Antialzheimer activity against SAMP8 mouse assessed as reduction in tau phosphorylation ar Ser396 residue at 2 mg/kg, po measured after 4 weeks by Western blot analysis. The class given is functional, organism-based. Summed up: (§3)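 SAMP8 mice received oral dosing daily for 4 weeks at 2 mg kg⁻¹ day⁻¹, with vehicle-treated SAMP8 mice as controls. Hippocampal protein levels were expressed relative to the SAMP8 control group, set to 100%; for tau this is the p-Tau (Ser396 and Ser404) ratio. Values are mean ± SEM, tested against control.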
(A western blot detects proteins with antibodies after separation by electrophoresis.)

The test system of data set [6] is Mus musculus. Briefly: Antialzheimer activity against SAMP8 mouse assessed as decrease in hippocampal sAPPbeta levels at 2 mg/kg, po measured after 4 weeks by Western blot analysis. Format: functional, organism-based. Summed up:
as §3

Data set [7] has as its system Mus musculus. Briefly: Cognitive enhancing effect in SAMP8 mouse assessed as improvement of long term memory by measuring increased discrimination index at 2 mg/kg, po administered for 4 weeks by novel object recognition test. The class given is functional, organism-based. Put shortly:
as §1

Data set [8] has as its system Mus musculus. Briefly: Antialzheimer activity against SAMP8 mouse assessed as increase in hippocampal sAPPalpha levels at 2 mg/kg, po measured after 4 weeks by Western blot analysis. The class given is functional, organism-based. Summed up: as §3
The subject of data set [9] is Mus musculus. Briefly: Cognitive enhancing effect in SAMP8 mouse assessed as improvement of short term memory by measuring discrimination index at 2 mg/kg, po administered for 4 weeks by novel object recognition test. The class given is functional, organism-based. Summed up: as §1
The subject of data set [10] is Mus musculus. Briefly: Antineuroinflammatory activity in SAMP8 mouse assessed as decrease in Gfap gene expression hippocampus tissue at 2 mg/kg, po measured after 4 weeks by RT-PCR analysis. Format: functional, organism-based. Summed up:
as §2

Data set [11] concerns Mus musculus. Briefly: Antineuroinflammatory activity in SAMP8 mouse assessed as increase in synaptophysin expression in hippocampus tissue at 2 mg/kg, po measured after 4 weeks by Western blot analysis. Format: functional, organism-based. Summed up: as §3
Data set [12] relates to Mus musculus. Briefly: Antineuroinflammatory activity in SAMP8 mouse assessed as decrease in IL-6 gene expression hippocampus tissue at 2 mg/kg, po measured after 4 weeks by RT-PCR analysis. Format: functional, organism-based. Put shortly: as §2
In data set [13] the test system is Mus musculus. Briefly: Antineuroinflammatory activity in SAMP8 mouse assessed as decrease in NFkappaB protein expression hippocampus tissue at 2 mg/kg, po measured after 4 weeks by Western blot analysis. The class given is functional, organism-based. Put shortly: as §3

Chain of Cholinesterase (Homo sapiens) (P06276 whole entry): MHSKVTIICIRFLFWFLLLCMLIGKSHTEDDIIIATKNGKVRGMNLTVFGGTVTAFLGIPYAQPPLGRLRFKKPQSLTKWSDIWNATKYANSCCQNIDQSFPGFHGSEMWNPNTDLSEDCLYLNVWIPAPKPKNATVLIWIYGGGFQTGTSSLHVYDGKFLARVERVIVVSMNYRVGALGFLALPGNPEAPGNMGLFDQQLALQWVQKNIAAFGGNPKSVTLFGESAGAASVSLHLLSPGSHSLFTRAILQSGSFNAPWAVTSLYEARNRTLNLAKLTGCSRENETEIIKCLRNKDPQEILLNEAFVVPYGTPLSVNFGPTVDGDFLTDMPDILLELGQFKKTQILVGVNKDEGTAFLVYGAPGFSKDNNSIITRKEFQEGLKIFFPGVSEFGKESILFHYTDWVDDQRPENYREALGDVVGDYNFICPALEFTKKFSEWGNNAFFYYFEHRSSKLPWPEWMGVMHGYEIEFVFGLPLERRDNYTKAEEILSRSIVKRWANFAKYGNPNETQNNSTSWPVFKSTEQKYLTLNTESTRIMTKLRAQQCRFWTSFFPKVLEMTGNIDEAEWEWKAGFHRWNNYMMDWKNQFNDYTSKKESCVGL

Turning to `O=C(Nc1ccc(OC(F)(F)F)cc1)NC1CCN(C(=O)CCCNc2c3c(nc4cc(Cl)ccc24)CCCC3)CC1`, the CC50 at 24 h in [1] is greater than 100 µM.

`CC(=O)N1CCC(NC(=O)Nc2ccc(OC(F)(F)F)cc2)CC1`: the inhibition in [2] was less than 10%.

Consider `O=C(Nc1ccc(OC(F)(F)F)cc1)NC1CCN(C(=O)CCCCNc2c3c(nc4cc(Cl)ccc24)CCCC3)CC1`, for which the result in the data set on Mus musculus [3], with Mus musculus [4], in the data set with Mus musculus [5], in the data set with Mus musculus [6], with Mus musculus [7] and in the data set on Mus musculus [8] was Active. The outcome in the data set with Mus musculus [9], in the data set on Mus musculus [10], in the data set with Mus musculus [11], in the data set on Mus musculus [12] and in the data set with Mus musculus [13] was Active. The CC50 at 24 h in [1] was greater than 100 µM.

As for `O=C(Nc1ccc(OC(F)(F)F)cc1)NC1CCN(C(=O)CCNc2c3c(nc4cc(Cl)ccc24)CCCC3)CC1`, the CC50 at 24 h in data set [1] was determined as 92.8 µM.

On to `CC1=C[C@@H]2Cc3nc4cc(Cl)ccc4c(NCCCCC(=O)N4CCC(NC(=O)Nc5ccc(OC(F)(F)F)cc5)CC4)c3[C@H](C1)C2`, for which, in [1], the CC50 at 24 h is greater than 100 µM.

The record behind these values is ChEMBL document CHEMBL5154790 (J Med Chem, 2022).
